# FLuc inh counter: firefly luciferase enzyme inhibitors, primary screen, artefact control for luciferase-based inhibitor screens, biochemical, luminescence, ATPLite; Luciferin 4-monooxygenase (Photinus pyralis), P08659; 10 min; inhibition, % at 10 µM; hit rate 1.5% among 200,000;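 active = inhibition above about 50% when tested at 10 µM, limit read from the data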
# Target sequence (P08659 whole entry, looked up): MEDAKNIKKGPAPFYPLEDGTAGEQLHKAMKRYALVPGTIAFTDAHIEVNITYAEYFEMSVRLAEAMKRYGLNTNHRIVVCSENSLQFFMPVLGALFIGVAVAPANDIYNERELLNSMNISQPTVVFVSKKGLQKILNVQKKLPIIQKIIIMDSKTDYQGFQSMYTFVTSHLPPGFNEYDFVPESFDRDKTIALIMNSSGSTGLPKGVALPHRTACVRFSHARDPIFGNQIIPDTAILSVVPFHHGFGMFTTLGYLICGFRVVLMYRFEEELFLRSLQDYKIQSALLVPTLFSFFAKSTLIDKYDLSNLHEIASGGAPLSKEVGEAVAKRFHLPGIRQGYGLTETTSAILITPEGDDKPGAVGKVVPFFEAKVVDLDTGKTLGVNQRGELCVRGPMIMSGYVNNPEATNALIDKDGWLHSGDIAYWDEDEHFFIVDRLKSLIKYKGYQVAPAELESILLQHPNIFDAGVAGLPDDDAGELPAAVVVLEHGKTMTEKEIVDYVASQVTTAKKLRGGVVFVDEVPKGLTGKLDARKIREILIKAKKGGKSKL
# PPC-1+TRAIL kill: compounds killing PPC-1 cancer cells with TRAIL present, primary screen, TRAIL potentiator project, ATPLite luminescence, uHTS. PPC-1 cells + TRAIL, ATPLite viability luminescence. cell killing (% activity), % at 4 µM or 5 µM. hit rate 0.41% among 220,000;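 active = cell killing above 50% in the first pass at 4 µM, then a duplicate retest at 5 µM averaging 50% or more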;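 note: plate controls were cells with TRAIL plus DMSO for no effect and medium-only wells lacking cells for full effect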
# C8 TRAIL sens: viability loss with TRAIL in NB7+C8 cells, primary screen, TRAIL sensitizer project, cell-based, ATPlite luminescence | inhibition (viability loss, TRAIL sensitization), % at 10 µM | hit rate 1% among 360,000 | AID 624354, 2012;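 active = compounds causing at least 50% loss of cell viability in the single-dose screen, relative to plate controls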
# FLuc stim CS: FLuc activators, initial screening, artefact control for FLuc-dependent activation tests, biochemical, ATPlite luminescence; ATPlite luciferase biochemical, 10 min; 0 = ATP-free wells, 1 = DMSO control; activation factor at 10 µM; 200,000 tested, under 10 active; AID 1027, 2008;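 active = luciferase activation factor, scaled between plate controls, of at least 2 with compound at 10 µM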
#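 Assay system: Luciferase/luciferin reagent mix; Medium: PBS as buffer for the ATP substrate; Dosing: test compounds dosed from 2 mM stocks in 100% DMSO; Times: 10 min, room temperature; Signal: luminescence from luciferase reaction; Read-out: luciferase activation; Controls: No-ATP low control, compound-free enzyme-plus-ATP high control.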
# * = called active by the depositor; nt = no result given. This is a sample that favours compounds with a hit; in the whole collection about 1.6% have one here.
SMILES,FLuc inh counter,PPC-1+TRAIL kill,C8 TRAIL sens,FLuc stim CS
Fc1ccc(-n2c(-c3ccc4ccccc4n3)n[nH]c2=S)cc1,-11,nt,-7,1.1
COc1ccc(CNS(=O)(=O)NCc2ccc(C)cc2)cc1,2,16,-2,1
Cc1cc(NC(=O)c2ccc(Cl)cc2)no1,59*,20,41,0.4
Clc1ccc(-c2cccs2)nn1,-3,-2,1,1
O=C1C(=O)N(Cc2ccccc2)C(=O)N1CCOc1ccccc1,-3,6,3,1
COc1ccc(NC(=O)c2ccc(-c3ccc(OC)cc3)s2)cc1,-4,12,-5,1
O=C(COc1ccc2c(c1)CCC2)Nc1ccccn1,nt,nt,84*,nt
COCCCNC1=C(C#N)C(=O)NC(c2cccs2)S1 (configuration not stated),nt,nt,-3,nt
O=C(O)c1cccc(S(=O)(=O)NCC2COc3ccccc3O2)c1 (configuration not stated),nt,nt,3,nt
COc1ccc(/C=N/N2C(=O)CSC2=S)cc1,-1,12,-10,1
CCOC(=O)c1ccc(N2C(=O)C3C(/C=C/c4ccccc4)OC4(C(=O)c5ccccc5C4=O)C3C2=O)cc1 (configuration not stated),-8,55*,-10,1.1
O=C(COC(=O)CNS(=O)(=O)c1cccc(Br)c1)NC(=O)Nc1ccc2c(c1)OCCO2,4,0,-4,1
O=C(CC1Nc2ccccc2NC1=O)c1ccccc1 (configuration not stated),54*,21,nt,0.5
Cc1cccnc1NC(=O)c1ccc(Cl)c(S(=O)(=O)N2CCCCC2)c1,nt,nt,-7,nt
CCCCN1C(C)=CC(=C2C(=O)c3ccccc3C2=O)C=C1C,77*,31,66*,0.2
Cc1ccccc1-c1nnc(-c2cccc3ccccc23)o1,nt,nt,51*,nt
COc1ccccc1C(=O)NCC(=O)N1CCN(c2ncccn2)CC1,nt,nt,-16,nt
CCOc1cc(C(=O)CCC(=O)OCC(=O)Nc2ccc(F)cc2)ccc1O,nt,nt,-20,nt
CCCCN(C)C(=O)c1ccc(Nc2nc(C(N)Cc3ccc(C(F)(F)F)cc3)cs2)nc1 (configuration not stated),nt,nt,77*,nt
CC(C)COCc1ccc(O)c2ncccc12,-5,14,52*,1
Cc1cc(C)n(CCC(=O)Nc2ccc3c(c2)OCCO3)n1,nt,nt,0,nt
Cc1ccc([C@@H]2CC(=O)[C@@H]3CN(S(=O)(=O)c4ccc(C)cc4)[C@H](c4ccc(Cl)cc4)C[C@@H]3N2S(=O)(=O)c2ccc(C)cc2)cc1,nt,nt,7,nt
Cc1cc(C(=O)COC(=O)c2ccc(O)cc2)c(C)n1CC1CCCO1 (configuration not stated),53*,22,28,0.5
CCCCC(=O)N(C)c1c(C)nc2ccc(C(=O)N(CC)CCN(C)C)cn12,nt,nt,0,nt
COc1cc(-c2nc(-c3ccc(NC(=O)c4ccc5c(c4)OCO5)cc3)no2)cc(OC)c1OC,4,16,59*,1
SMILES,FLuc inh counter,PPC-1+TRAIL kill,C8 TRAIL sens,FLuc stim CS
CCOC(=O)N1CCN(C(=O)CSCC(=O)Nc2nc(-c3ccc(OC)cc3)cs2)CC1,-2,12,0,1
Cc1ccc2nc(SCC(=O)Nc3cc(C)on3)[nH]c2c1,-6,29,0,1.1
CC1Cc2ccccc2N1Cc1ccc([N+](=O)[O-])cc1 (configuration not stated),nt,nt,-8,nt
COc1cccc(/C=N/NC(=O)c2cc3c(OC)cccc3[nH]2)c1O,0,46,53*,1
CNS(=O)(=O)c1cccc(C(=O)OCC(=O)c2cc(C)n(CC3CCCO3)c2C)c1 (configuration not stated),nt,nt,62*,nt
CCCCCCCCCCCCC/C=C/[C@@H](O)[C@@H](N)CO,nt,nt,71*,nt
Cn1c(N)c(C(=O)COC(=O)c2ccccc2C(=O)c2ccc(Cl)c([N+](=O)[O-])c2)c(=O)n(C)c1=O,nt,nt,92*,nt
O=C1C(=NO)CCCc2ccccc21,nt,nt,-8,nt
COc1cc2c3nnc(-c4ccc(F)cc4)c-3cn(Cc3ccccc3)c2cc1OC,-6,28,67*,1.1
COc1cc(C(=O)NCCOc2cc(C)cc(C)c2)cc(OC)c1OC,nt,nt,30,nt
CC(OC(=O)Cn1cnc2c1c(=O)n(C)c(=O)n2C)C(=O)N(C)c1ccccc1 (configuration not stated),nt,nt,18,nt
COc1ccc(N2Cc3ccc(OC)c(OC)c3C2=O)cc1,nt,nt,51*,nt
CCN(CC)c1ccc(N=Nc2nn(C)c(C)c2[N+](=O)[O-])cc1,76*,42,63*,0.2
CCCCN(C(=O)NC(=O)Nc1nc2ccc(OC)cc2s1)S(C)(=O)=O,50*,50,17,0.5
CCN(CC(=O)Nc1c(F)cccc1F)C(=O)c1ccc2c(c1)C(=O)N(c1ccccc1C)C2=O,nt,nt,-9,nt
Cc1ccoc1C(=O)Nc1ccc(CC(=O)O)cc1,57*,38,29,0.4
Cc1ccc(C(=O)OCC(=O)NCc2ccc3c(c2)OCO3)o1,nt,nt,-6,nt
N/C(=N\OC(=O)CCC1CCCC1)c1ccccc1,88*,-2,-6,0.1
CN(C(=O)CSc1nnc(-c2ccco2)n1C)C1CCCCC1,nt,nt,-2,nt
C/C(=N\NC(=O)c1cccs1)c1ccc2ccccc2c1,nt,nt,13,nt
Cc1ccc2nc(N3CCN(c4cccc(C)c4C)CC3)c3nnnn3c2c1,-7,4,3,1.1
C#CCOCCOCCOCCNc1nc(N2CCN(C(=O)CCCCCCCCCCNC(=O)[C@H](CCCCN)n3cc(C)nn3)CC2)nc(N2CCN(C(=O)CCCCCCCCCCNC(=O)[C@@H]([C@H](C)CC)n3cc(CCCCCN)nn3)CC2)n1,nt,nt,97*,nt
O=C(/C=C/c1ccc2c(c1)OCO2)Nc1nc(-c2ccc(F)cc2F)cs1,-1,18,nt,1
COCCNc1c(-c2cc3ccc(C)c(C)c3[nH]c2=O)nc2ccccn12,70*,14,61*,0.3
COc1ccc(C(=O)/C=C2\Sc3ccccc3N2C)cc1,71*,50,43,0.3
SMILES,FLuc inh counter,PPC-1+TRAIL kill,C8 TRAIL sens,FLuc stim CS
COc1ccccc1N1CCN(C2=Nc3cccc4cccc2c34)CC1,78*,47,67*,0.2
CCOC(=O)c1cnc(Nc2nc3ccccc3o2)nc1CSc1nnc(C)s1,nt,nt,19,nt
O=C(/C=C/c1ccccc1)Nc1ccc2c(c1)OCCO2,94*,nt,75*,0.1
O=C(Nc1ccc2c(c1)OCCO2)c1ccccc1,nt,nt,51*,nt
CCC(C)(C)NC(=O)C1CCN(c2nc(OC)nc(OC)n2)CC1,-1,-4,-4,1
c1ccc(-c2nc3ccccc3o2)nc1,31,3,5,0.7
Cc1ccc2c(c1)C(=NC1CCCCC1)c1cc3ccccc3nc1-2,7,14,64*,0.9
C/C(=N/O)c1ccc(Oc2cnccn2)cc1,3,11,0,1
O=C(Nc1ccc2ccccc2c1)c1cccc(F)c1,nt,10,16,nt
Cc1cc(/C=C2\Cc3ccccc3C2=O)c(C)n1-c1ccccc1,91*,23,71*,0.1
Cc1cc(NC(=O)c2ccccc2-c2ccccc2C(=O)O)no1,0,50*,8,1
Cc1cc(=O)[nH]c2c1cnn2C(C)c1ccccc1 (configuration not stated),nt,nt,8,nt
CCCCCc1ccc(OCCCC[n+]2ccccc2)c(CCCCC)c1,-4,24,79*,1
Cc1cc(-c2ccc(C(C)C)c(S(=O)(=O)N3CCC(C)CC3)c2)on1,nt,nt,16,nt
O=C(N/N=C/c1cn(-c2ccccc2)nc1-c1cccs1)c1ccncc1,14,23,4,0.9
CCCCC1C2C(=O)N(c3ccc(C)cc3)C(=O)C2ON1c1ccccc1 (configuration not stated),nt,3,-3,nt

# Assay outcomes (PubChem BioAssay)
